Bioassay records: PubChem BioAssay, The Scripps Research Institute Molecular Screening Center
An excerpt weighted towards active compounds, which were near 2.7% of everything screened.
ARFGAP1 inhibitor: rat ARFGAP1 inhibition; hit rate 0.26% among 360,000; inhibition, % at 16.5 µM; Arfgap1-stimulated ARF1 GTP hydrolysis, GDP FP detection;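 active = inhibition above a per-plate limit, mean inhibition of low control wells plus 3 SD, cut at about 25% in these data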
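Assay system: Rat Arfgap1 GAP domain (His6, aa 1-136), purified enzyme | Buffer or medium: HEPES 25 mM pH 7.5, NaCl 150 mM, MgCl2, DTT | Schedule: GTP hydrolysis reaction 2 h at 25 °C | Signal: FP of antibody-bound GDP Alexa 633 tracer, ex 620/em 688 nm | Measure: Percent inhibition of Arfgap1-stimulated GTP hydrolysis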
pPAFAH inh: inhibitors of human plasma PAF acetylhydrolase (pPAFAH); inhibition, % at 3.39 µM; Q13093; AID 463082; hit rate 1.5% among 330,000; recombinant pPAFAH, FP-rhodamine probe fluorescence polarization;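 active = inhibition above the mean inhibition across the screen plus 3 SD, cut at about 25% in these data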;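 note: inhibitors block binding of the rhodamine activity-based probe so polarization drops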
PAFAH2 FP inh: inhibitors of human PAFAH2; Q99487; recombinant PAFAH2, FP-rhodamine activity probe, fluorescence polarization; inhibition, % at 3.39 µM; hit rate 0.99% among 340,000;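 active = inhibition above the mean over all tested compounds plus 3 SD, cut at about 30% in these data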;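 note: inhibitors block probe labeling of enzyme so polarization drops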
PAFAH1B2 inh: blocks human PAF acetylhydrolase 1b catalytic subunit 2 | P68402 | recombinant PAFAH1B2, FP-rhodamine activity probe, fluorescence polarization | inhibition, % at 3.39 µM | hit rate 1.2% among 340,000 | AID 492953;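 active = inhibition above the mean of all tested compounds plus 3 SD, cut at about 24% in these data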
ASAP1 GAP inh: blocks human ASAP1-stimulated Arf1 GTP hydrolysis; GDP FP detection; inhibition, % at 16.5 µM; hit rate 0.19% among 360,000; AID 624377; in the data active = inhibition above about 25%
Target sequence (Q9ULH1 325-724 limits assumed): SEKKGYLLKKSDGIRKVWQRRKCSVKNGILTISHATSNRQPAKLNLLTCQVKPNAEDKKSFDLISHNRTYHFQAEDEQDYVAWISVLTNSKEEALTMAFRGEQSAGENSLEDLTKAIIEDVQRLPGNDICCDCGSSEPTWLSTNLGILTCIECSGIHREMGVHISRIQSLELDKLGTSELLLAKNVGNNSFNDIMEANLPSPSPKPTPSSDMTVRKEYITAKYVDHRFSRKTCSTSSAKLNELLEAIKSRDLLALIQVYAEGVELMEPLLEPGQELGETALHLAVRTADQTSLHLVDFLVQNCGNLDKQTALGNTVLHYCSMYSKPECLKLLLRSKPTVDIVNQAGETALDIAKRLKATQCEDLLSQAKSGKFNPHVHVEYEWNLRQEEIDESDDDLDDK
PAFAH1B3 FP inh: blocks human PAF acetylhydrolase 1B catalytic subunit 3; recombinant PAFAH1B3, FP-rhodamine probe, fluorescence polarization; Q15102; hit rate 0.28% among 340,000; inhibition, % at 3.39 µM; AID 492972;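 active = inhibition above the screen-wide average of all tested compounds plus 3 SD, cut at about 25% in these data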
Target sequence (Q15102 whole entry, looked up): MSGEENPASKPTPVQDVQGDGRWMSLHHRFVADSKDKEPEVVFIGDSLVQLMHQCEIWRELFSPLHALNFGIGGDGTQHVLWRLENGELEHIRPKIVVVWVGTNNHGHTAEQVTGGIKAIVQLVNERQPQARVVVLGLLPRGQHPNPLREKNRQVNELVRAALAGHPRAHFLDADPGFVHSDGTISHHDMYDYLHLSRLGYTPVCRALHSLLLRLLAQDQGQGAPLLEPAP
Numbers stand for hits; n = inactive; x = not tested or not shown.

SMILES | ARFGAP1 inhibitor | pPAFAH inh | PAFAH2 FP inh | PAFAH1B2 inh | ASAP1 GAP inh | PAFAH1B3 FP inh
O=C(CSc1ccc(S(=O)(=O)N2CCCC2)cn1)Nc1ccc([N+](=O)[O-])cc1C(F)(F)F | n | x | n | 27 | n | n
CNC(=O)c1ccccc1C1(O)c2ccccc2CCc2ccccc21 | n | x | x | x | n | x
CCOc1ccc(S(=O)(=O)Nc2nc3ccccc3nc2Nc2ccc(N3CCOCC3)cc2)cc1 | n | 32.8 | n | n | n | n
C/C(=N\OC(=O)c1ccc(F)cc1)c1ccc(F)c(F)c1 | n | n | 37 | n | n | n
COc1ccc(Cn2c(N)c(S(=O)(=O)c3cccs3)c3nc4ccccc4nc32)cc1 | n | n | n | n | n | n
Nc1ncnc2c1ncn2[C@@H]1O[C@H](C(=O)N[C@@H](CCc2ccccc2)C(=O)N2CCN(CC(=O)N3CCCC3)CC2)[C@@H](O)[C@H]1O | n | x | x | x | n | x
Cc1cc(Nc2ccc(OC(F)F)cc2)cc(=O)n1-c1ccc(OC(F)F)cc1 | n | x | x | x | n | x
C=CCCC(=O)Nc1nc(C)c(-c2csc(Nc3cccc(OC)c3)n2)s1 | n | n | n | n | n | n
CCCC(=O)Nc1nc(C)c(-c2csc(Nc3cc(OC)ccc3OC)n2)s1 | n | 28.8 | n | n | n | n
COc1ccc(CCC(=O)Nc2c(-c3ccc(N(C)C)cc3)[nH][nH]c2=O)cc1 | n | x | x | x | 49 | x
Cc1cc(=O)[nH]c(SCC(=O)C23CC4CC(CC(C4)C2)C3)c1C#N | n | n | 49.0 | 63.1 | n | n
Cc1ccccc1S(=O)(=O)N1CCCc2nc(C)c(C)cc21 | n | x | x | x | n | x
COc1cccc2c1C(=O)c1c(O)c3c(c(O)c1C2=O)CC(O)(C(=O)CO)CC3OC1CC(N(C)C)C(O)C(C)O1 (stereo not drawn) | n | x | 60 | 61 | n | 47
O=C(NCc1ccco1)Nc1c(Cl)cc(Cl)cc1Cl | n | x | x | x | n | x
CC(=O)N1CCN(c2ccc(N3CCN(Cc4ccccc4)[C@H](C)C3)c(C)c2)[C@H](C)C1 | n | x | x | x | n | x
Cc1[nH]c2ccccc2c1CC(=O)Nc1ccc(Oc2cccnc2)cc1 | n | x | x | x | n | x
COC(=O)[C@]12C[C@H](CC(=O)NCc3cccc4ccccc34)C(=O)N(CCc3ccc(OC)c(OC)c3)C1=C[C@H](C(C)(C)C)O[C@@H]2C | n | x | x | x | n | x
CC(CCC(=O)O)(c1ccc(O)cc1)c1ccc(O)cc1 | n | n | n | 25 | n | n
CC1CC1C(=O)OCC(=O)NC(=O)c1ccc(C(C)(C)C)cc1 (stereo not drawn) | n | n | n | n | n | n
CC(=O)Nc1ccc(NC(=O)CN(c2ccc(F)cc2)S(=O)(=O)c2ccc3c(c2)OCCO3)cc1 | n | n | n | n | n | n
CN(C(=O)COC(=O)C(C)(C)Oc1ccc(Cl)cc1)c1c(N)n(Cc2ccccc2)c(=O)[nH]c1=O | n | 28.9 | n | n | n | n
O=C1c2ccccc2/C(=C\c2ccc(O[C@@H]3CCCCO3)cc2)N1c1ccccc1 | n | x | x | x | n | x
CN(C)c1ccc(NC(=O)c2ccc(COc3cccc(Cl)c3)o2)cc1 | n | 26.7 | n | n | n | n
NS(=O)(=O)c1ccc(CCNC(=O)c2ccc3nccnc3c2)cc1 | n | 29.5 | n | n | n | n
Cc1ccc(SCC(=O)OCC(=O)NCc2cccs2)cc1 | n | n | n | 28 | n | n
SMILES | ARFGAP1 inhibitor | pPAFAH inh | PAFAH2 FP inh | PAFAH1B2 inh | ASAP1 GAP inh | PAFAH1B3 FP inh
CCc1ccc(NC(=O)CSc2nc(CSc3ccc(C)cc3)cc(=O)[nH]2)cc1 | n | 26.9 | n | 54.3 | n | n
CCCCn1c(N)c(N(CC(C)C)C(=O)CN2C(=O)c3ccccc3C2=O)c(=O)[nH]c1=O | n | n | n | n | n | n
CCCCCCCCN1C(=O)[C@@H](CC(=O)NCC2CCCCC2)C[C@@]2(C(=O)OC)C1=C[C@H](C(C)(C)C)O[C@@H]2C | n | x | x | x | n | x
CN1CCN(S(=O)(=O)c2ccc(Sc3nnnn3-c3ccccc3)c([N+](=O)[O-])c2)CC1 | n | n | n | 38.5 | n | n
O=C(N/N=C/c1c[nH]c2ccc(Br)cc12)c1ccn(Cc2ccc(Cl)cc2)n1 | n | n | n | n | n | n
Oc1ccc(NCc2ccccc2OCc2ccccc2)cc1 | n | 26 | n | n | n | n
COC(=O)CCN(Cc1ccc(OC)cc1OC)S(=O)(=O)c1ccccc1Br | n | x | x | x | n | x
CN1OC[C@@H]2CN3C(=Nc4cc(C(F)(F)F)cc(C(F)(F)F)c4)Sc4ccccc4[C@@H]3C[C@@H]21 | n | x | x | x | n | x
CCOc1ccc(S(=O)(=O)Nc2cc(Sc3ncn[nH]3)c3oc(=O)sc3c2)cc1 | x | 32.8 | x | x | x | x
CN(C(=O)CCc1cn(C)c2ccccc12)c1ccc(Oc2cccnc2)cc1 | n | x | x | x | n | x
O=C(NCCCN1CCCC1=O)c1cccc(NS(=O)(=O)c2ccccc2)c1 | n | n | n | n | n | n
NS(=O)(=O)c1ccc(CCNC(=O)c2ccc(C(=O)c3ccccc3)cc2)cc1 | n | n | n | n | n | n
CN1CCCCC(NC(=O)c2cccc(C(F)(F)F)c2)C1=O (stereo not drawn) | n | x | x | x | n | x
Nc1[nH]c(=O)ncc1-c1ccc([N+](=O)[O-])cc1 | n | x | x | x | n | x
CCC(C)NS(=O)(=O)c1ccc(OCC(=O)N2CCCC2)cc1 (stereo not drawn) | n | 26.9 | n | n | n | n
CN(CCc1ccccn1)C(=S)NC(=O)c1ccco1 | n | n | n | 52.8 | n | n
COC(=O)C1=C(C)N(Cc2cccc(C(F)(F)F)c2)C(=NCc2ccc3c(c2)OCO3)NC1c1ccc(Cl)cc1 (stereo not drawn) | n | x | x | x | n | x
O=C1OC(Nc2cc(Br)cc3cccnc23)c2ccccc21 (stereo not drawn) | n | 30 | n | n | n | 69
Cc1ccc(OCCC(=O)OCC(=O)NCc2ccccc2)cc1 | n | 30 | n | n | n | n
Cc1ccc(S(=O)(=O)Nc2nc3ccccc3nc2NCc2ccco2)cc1 | n | n | 33.9 | 29.5 | n | 25.7
CCCCCCCCNC(=O)CC(NS(=O)(=O)c1ccc(NC(C)=O)cc1)C(C)C (stereo not drawn) | n | 32 | n | n | n | n
O=C(CCN1C(=O)/C(=C\C=C\c2ccccc2)SC1=S)Nc1cccc(C(=O)O)c1 | n | 28.5 | n | n | n | n
CC(C)N(C(=S)NCc1ccccc1)C(C)C | n | n | n | n | n | n
CC(NC(=O)c1ccccc1NS(=O)(=O)c1ccc(CCC(=O)O)cc1)c1ccccc1 (stereo not drawn) | n | n | n | 28.0 | n | n
Cc1ccc(O)c(N=CC2=C(O)c3ccccc3C2=O)c1 | n | 30 | n | n | n | n
Cc1nnc2ccc(-c3ccc(NC(=O)Cc4cccs4)cc3)nn12 | n | 27 | n | n | n | n
COc1ccccc1-c1csc(C(O)c2ccccc2)n1 (stereo not drawn) | n | x | x | x | n | x
CCN1CCN(C(=O)c2ccc(COc3cccc(Cl)c3)o2)CC1 | n | n | n | n | n | n
